Experimental data reported in ChEMBL document CHEMBL1177762, “Identification of a sulfonamide series of CCR2 antagonists” (Bioorg Med Chem Lett, 2010).

Legend:
[1] = biological target: T1, C-C chemokine receptor type 2 (Homo sapiens, UniProt P41597); test: Antagonist activity at human CCR2 expressed in CHO cells assessed as inhibition of MCP1-induced [35S]-GTPgammaS binding after 3 hrs; type: functional, cell-based
Target sequence in this assay (P41597 whole entry): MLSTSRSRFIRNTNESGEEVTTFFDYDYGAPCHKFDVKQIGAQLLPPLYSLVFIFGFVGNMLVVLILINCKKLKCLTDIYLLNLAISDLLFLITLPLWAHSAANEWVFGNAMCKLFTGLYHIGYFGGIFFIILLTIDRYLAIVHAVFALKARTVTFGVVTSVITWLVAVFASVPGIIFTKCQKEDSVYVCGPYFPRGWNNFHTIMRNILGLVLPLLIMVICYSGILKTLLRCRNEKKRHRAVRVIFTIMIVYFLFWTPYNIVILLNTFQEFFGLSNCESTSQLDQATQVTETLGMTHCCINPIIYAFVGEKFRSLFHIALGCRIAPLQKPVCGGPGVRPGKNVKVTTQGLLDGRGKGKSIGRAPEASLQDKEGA

[2] = biological target: T2, C-C chemokine receptor type 1 (Homo sapiens, UniProt P32246); test: Antagonist activity at human CCR1 assessed as inhibition of MIP-1-alpha-induced [35S]-GTPgammaS binding after 3 to 4 hrs; type: functional
T2 sequence (P32246 whole entry): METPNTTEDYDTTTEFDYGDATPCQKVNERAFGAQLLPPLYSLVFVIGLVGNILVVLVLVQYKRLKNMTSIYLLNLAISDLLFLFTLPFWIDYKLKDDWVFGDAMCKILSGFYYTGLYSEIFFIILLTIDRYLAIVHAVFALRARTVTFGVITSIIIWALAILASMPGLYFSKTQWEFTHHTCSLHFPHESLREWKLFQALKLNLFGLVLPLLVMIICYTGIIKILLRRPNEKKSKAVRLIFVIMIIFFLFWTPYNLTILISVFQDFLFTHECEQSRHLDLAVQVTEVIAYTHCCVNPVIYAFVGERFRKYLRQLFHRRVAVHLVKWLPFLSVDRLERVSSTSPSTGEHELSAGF

[3] = biological target: C-C chemokine receptor type 2 (Mus musculus, UniProt P51683); test: Antagonist activity at mouse CCR2; type: functional
Chain of C-C chemokine receptor type 2 (Mus musculus, UniProt P51683) (P51683 whole entry): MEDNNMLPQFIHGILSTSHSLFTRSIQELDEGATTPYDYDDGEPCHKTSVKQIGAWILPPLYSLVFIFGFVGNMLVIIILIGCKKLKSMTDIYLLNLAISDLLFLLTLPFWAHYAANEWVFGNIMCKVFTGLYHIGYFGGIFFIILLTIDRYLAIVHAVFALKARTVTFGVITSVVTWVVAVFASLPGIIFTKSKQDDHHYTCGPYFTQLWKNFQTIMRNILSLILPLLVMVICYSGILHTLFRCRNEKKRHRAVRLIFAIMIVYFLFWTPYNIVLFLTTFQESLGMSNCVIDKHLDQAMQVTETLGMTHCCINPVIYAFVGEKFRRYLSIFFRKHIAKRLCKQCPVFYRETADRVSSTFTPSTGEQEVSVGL

[4] = Lipophilicity, log D of the compound; type: physicochemical; conditions: octanol/water
[5] = biological target: T1, C-C chemokine receptor type 2; test: Antagonist activity at CCR2 in human THP1 cells assessed as inhibition of CCL2-induced chemotaxis at 1 uM in presence of 0.1% human serum; type: functional, cell-based; conditions: THP-1
In short: (§1)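 Boyden chamber (48-well) chemotaxis of THP-1 cells stimulated with CCL2. Foetal bovine serum or human serum was added to the assay buffer.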
Target sequence in this assay (P41597 whole entry, looked up): as the sequence (P41597 whole entry) above

[6] = biological target: T1, C-C chemokine receptor type 2; test: Antagonist activity at CCR2 in human THP1 cells assessed as inhibition of CCL2-induced chemotaxis at 1 uM in presence of 1% human serum; type: functional, cell-based; conditions: THP-1; in short: as §1
Target sequence in this assay (P41597 whole entry, looked up): as the sequence (P41597 whole entry) above

[7] = biological target: T1, C-C chemokine receptor type 2; test: Antagonist activity at CCR2 in human THP1 cells assessed as inhibition of CCL2-induced chemotaxis at 10 uM in presence of 1% human serum; type: functional, cell-based; conditions: THP-1; in short: as §1
Target sequence in this assay (P41597 whole entry, looked up): as the sequence (P41597 whole entry) above

[8] = biological target: C-C chemokine receptor type 1 (Homo sapiens) (UniProt P32246); test: Antagonist activity at human CCR1
[9] = Oral bioavailability in rat; type: ADME, organism-based; conditions: in vivo
[10] = Half life in iv dosed in rat; type: ADME, organism-based; conditions: in vivo
[11] = Clearance in rat; type: ADME, organism-based; conditions: in vivo
Rattus norvegicus = species: Rattus norvegicus; test: Volume of distribution in rat; type: ADME, organism-based; conditions: in vivo
[12] = biological target: Voltage-gated inwardly rectifying potassium channel KCNH2 (Homo sapiens, UniProt Q12809); test: Binding affinity to human ERG by fluorescence-polarization binding assay
Chain of Voltage-gated inwardly rectifying potassium channel KCNH2 (Q12809 whole entry): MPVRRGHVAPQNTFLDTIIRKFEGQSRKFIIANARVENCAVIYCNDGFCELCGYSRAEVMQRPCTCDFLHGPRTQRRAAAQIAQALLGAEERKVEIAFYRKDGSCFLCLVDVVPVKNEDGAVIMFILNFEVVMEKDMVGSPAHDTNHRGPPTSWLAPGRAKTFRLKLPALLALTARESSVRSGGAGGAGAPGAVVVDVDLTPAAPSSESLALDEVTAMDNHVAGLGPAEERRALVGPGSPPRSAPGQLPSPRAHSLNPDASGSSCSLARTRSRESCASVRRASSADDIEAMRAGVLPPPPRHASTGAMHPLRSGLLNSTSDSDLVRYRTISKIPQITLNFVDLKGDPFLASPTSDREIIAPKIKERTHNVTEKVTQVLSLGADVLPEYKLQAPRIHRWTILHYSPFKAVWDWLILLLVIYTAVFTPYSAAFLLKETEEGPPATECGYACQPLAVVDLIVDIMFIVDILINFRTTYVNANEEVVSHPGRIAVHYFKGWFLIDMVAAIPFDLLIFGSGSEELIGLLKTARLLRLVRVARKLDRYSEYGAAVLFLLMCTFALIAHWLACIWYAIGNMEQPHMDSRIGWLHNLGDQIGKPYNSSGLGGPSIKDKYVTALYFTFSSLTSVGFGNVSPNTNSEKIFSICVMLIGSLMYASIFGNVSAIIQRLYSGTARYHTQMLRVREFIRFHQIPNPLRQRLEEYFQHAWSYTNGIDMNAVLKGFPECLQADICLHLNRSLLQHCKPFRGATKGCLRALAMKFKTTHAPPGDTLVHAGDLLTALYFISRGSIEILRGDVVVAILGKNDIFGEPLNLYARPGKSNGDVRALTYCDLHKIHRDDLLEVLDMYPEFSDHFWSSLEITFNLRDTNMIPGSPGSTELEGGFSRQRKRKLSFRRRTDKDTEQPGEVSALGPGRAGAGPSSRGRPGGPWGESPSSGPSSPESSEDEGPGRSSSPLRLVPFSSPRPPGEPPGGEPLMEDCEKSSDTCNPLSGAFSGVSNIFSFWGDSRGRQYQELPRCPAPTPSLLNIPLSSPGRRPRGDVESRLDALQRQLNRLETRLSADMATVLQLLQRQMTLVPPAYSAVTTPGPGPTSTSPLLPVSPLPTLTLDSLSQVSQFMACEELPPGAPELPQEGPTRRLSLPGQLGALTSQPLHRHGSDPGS

[13] = biological target: T3, C-C chemokine receptor type 4 (Homo sapiens, UniProt P51679); test: Antagonist activity at CCR4; type: functional
T3 sequence (P51679 whole entry): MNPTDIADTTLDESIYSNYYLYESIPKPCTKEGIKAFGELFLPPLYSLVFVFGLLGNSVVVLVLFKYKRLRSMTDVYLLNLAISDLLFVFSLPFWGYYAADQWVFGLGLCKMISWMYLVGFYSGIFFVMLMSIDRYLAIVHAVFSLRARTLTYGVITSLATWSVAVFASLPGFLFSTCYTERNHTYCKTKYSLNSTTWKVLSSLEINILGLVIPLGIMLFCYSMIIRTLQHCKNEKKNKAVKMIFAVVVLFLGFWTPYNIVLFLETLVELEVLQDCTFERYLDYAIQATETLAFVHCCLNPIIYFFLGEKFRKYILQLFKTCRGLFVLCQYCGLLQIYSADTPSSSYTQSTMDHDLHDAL

[14] = biological target: C-C chemokine receptor type 5 (Homo sapiens, UniProt P51681); test: Antagonist activity at CCR5 at 10 uM; type: functional; design: scale not given: the % may be the effect or the level left
Chain of C-C chemokine receptor type 5 (P51681 whole entry, looked up): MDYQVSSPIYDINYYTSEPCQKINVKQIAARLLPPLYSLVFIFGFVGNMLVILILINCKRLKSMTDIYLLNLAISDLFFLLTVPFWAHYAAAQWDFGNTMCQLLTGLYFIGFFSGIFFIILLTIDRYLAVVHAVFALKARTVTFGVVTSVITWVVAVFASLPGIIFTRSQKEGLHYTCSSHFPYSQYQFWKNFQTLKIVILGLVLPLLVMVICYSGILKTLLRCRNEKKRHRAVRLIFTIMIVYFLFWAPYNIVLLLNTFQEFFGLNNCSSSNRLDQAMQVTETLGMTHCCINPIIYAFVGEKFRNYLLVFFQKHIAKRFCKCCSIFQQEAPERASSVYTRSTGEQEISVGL

[15] = Half life in po dosed in rat; type: ADME, organism-based; conditions: in vivo
Cytochrome P450 1A2 = biological target: T4, Cytochrome P450 1A2 (Homo sapiens, UniProt P05177); test: Inhibition of CYP1A2; type: ADME
T4 sequence (P05177 whole entry): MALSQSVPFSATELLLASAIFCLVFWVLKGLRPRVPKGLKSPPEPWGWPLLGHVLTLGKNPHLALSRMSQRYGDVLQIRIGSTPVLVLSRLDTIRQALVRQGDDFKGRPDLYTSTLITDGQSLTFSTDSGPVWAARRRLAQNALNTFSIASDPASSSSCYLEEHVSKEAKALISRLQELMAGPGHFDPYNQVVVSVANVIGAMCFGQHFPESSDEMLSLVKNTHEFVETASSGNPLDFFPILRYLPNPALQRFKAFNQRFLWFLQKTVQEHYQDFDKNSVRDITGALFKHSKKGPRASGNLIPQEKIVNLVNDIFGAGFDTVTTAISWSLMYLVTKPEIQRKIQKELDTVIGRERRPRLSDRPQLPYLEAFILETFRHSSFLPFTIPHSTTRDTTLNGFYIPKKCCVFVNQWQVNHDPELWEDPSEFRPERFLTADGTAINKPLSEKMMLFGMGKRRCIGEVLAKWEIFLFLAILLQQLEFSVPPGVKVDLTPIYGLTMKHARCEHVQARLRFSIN

Cytochrome P450 2C19 = Cytochrome P450 2C19 (Homo sapiens, UniProt P33261); test: Inhibition of CYP2C19; type: ADME
Chain of Cytochrome P450 2C19 (P33261 whole entry): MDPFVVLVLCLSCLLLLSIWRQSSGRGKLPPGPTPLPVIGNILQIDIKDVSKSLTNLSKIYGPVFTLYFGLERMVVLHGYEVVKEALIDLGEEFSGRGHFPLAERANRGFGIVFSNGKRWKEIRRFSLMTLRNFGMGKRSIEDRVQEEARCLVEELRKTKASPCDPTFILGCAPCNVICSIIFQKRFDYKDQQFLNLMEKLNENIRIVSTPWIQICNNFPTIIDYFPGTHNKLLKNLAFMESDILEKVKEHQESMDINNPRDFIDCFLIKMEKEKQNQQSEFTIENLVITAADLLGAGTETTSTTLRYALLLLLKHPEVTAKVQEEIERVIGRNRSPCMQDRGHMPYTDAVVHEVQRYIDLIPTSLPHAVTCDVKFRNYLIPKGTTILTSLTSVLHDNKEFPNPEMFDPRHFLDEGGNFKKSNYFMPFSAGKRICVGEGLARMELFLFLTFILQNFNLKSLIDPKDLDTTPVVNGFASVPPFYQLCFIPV

Cytochrome P450 2C9 = Cytochrome P450 2C9 (Homo sapiens, UniProt P11712); test: Inhibition of CYP2C9; type: ADME
Chain of Cytochrome P450 2C9 (P11712 whole entry): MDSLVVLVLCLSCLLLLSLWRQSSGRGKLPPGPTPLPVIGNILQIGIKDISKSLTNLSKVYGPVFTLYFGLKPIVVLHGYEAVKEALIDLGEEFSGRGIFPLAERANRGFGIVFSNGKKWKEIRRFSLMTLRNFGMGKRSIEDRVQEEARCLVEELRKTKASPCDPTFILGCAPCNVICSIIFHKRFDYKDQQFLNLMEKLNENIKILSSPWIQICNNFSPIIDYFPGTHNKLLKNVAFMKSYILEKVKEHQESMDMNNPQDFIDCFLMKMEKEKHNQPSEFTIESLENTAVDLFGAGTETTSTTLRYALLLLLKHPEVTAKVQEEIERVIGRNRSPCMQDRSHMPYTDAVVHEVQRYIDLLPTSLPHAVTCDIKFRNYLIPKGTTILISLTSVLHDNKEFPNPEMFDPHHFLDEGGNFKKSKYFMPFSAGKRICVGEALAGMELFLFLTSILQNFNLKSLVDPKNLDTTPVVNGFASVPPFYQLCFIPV

Cytochrome P450 2D6 = Cytochrome P450 2D6 (Homo sapiens, UniProt P10635); test: Inhibition of CYP2D6; type: ADME
Chain of Cytochrome P450 2D6 (P10635 whole entry): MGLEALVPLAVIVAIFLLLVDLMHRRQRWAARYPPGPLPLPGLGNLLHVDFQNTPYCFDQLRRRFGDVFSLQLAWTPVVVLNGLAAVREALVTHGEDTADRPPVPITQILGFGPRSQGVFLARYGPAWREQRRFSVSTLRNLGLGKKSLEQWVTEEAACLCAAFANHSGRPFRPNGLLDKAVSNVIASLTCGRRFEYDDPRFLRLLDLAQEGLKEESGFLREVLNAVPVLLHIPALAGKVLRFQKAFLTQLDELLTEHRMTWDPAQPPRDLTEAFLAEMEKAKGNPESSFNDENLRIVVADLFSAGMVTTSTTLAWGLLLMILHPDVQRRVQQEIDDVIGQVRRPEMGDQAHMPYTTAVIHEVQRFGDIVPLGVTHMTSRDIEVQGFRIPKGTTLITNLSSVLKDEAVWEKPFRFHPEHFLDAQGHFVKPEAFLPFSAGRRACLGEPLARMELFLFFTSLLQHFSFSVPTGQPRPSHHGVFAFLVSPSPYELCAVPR

Cytochrome P450 3A4 = Cytochrome P450 3A4 (Homo sapiens, UniProt P08684); test: Inhibition of CYP3A4; type: ADME
Chain of Cytochrome P450 3A4 (P08684 whole entry): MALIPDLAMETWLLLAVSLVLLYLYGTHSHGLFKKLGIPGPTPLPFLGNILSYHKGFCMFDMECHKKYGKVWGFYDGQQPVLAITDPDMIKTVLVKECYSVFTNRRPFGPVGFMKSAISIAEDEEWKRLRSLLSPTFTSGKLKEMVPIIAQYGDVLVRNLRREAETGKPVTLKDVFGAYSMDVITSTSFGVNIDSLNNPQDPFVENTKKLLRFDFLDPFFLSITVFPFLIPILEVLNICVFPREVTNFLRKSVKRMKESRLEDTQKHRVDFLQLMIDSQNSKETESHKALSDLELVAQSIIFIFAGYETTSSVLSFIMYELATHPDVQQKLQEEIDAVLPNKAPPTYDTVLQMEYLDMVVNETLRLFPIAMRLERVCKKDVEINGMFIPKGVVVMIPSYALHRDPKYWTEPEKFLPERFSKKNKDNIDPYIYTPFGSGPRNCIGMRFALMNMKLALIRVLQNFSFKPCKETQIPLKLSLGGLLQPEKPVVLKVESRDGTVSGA

| Ki [1] [µM] | logD [4] | inhibition [5] [%] | inhibition [6] [%] | SMILES | also measured |
| --- | --- | --- | --- | --- | --- |
| 0.126 |  |  |  | O=C(O)c1c(F)cccc1Oc1ccc(C(F)(F)F)cc1NS(=O)(=O)c1ccc(Cl)cc1 | Ki [2]: 0.126 µM; Ki [3]: 1 µM |
| 0.0158 | 2.12 |  |  | N#Cc1ccc(Oc2ncc(Cl)cc2NS(=O)(=O)c2ccc(Cl)c(Cl)c2)cn1 |  |
| > 3.16 |  |  |  | CS(=O)(=O)c1ccc(Oc2ccccc2C(=O)O)c(NS(=O)(=O)c2ccc(Cl)cc2)c1 |  |
| 0.00794 |  |  |  | O=C(O)c1ccccc1Oc1ccc(Cl)cc1NS(=O)(=O)c1cccc(Cl)c1 |  |
| 0.0316 |  | 60 | 41 | O=C(O)c1ccccc1Oc1ncccc1NS(=O)(=O)c1ccc(Cl)c(Cl)c1 |  |
| 0.02 |  |  |  | O=C(O)c1ccccc1Oc1ccc(Cl)cc1NS(=O)(=O)c1ccc(Cl)cc1 | inhibition [7]: 65%; Ki [8]: 0.158 µM |
| 0.794 |  |  |  | O=C(O)c1ccccc1Oc1nccnc1NS(=O)(=O)c1ccc(Cl)c(Cl)c1 |  |
| 0.0501 | 1.5 | 43 | 12 | Cc1ncccc1Oc1ncc(C#N)cc1NS(=O)(=O)c1ccc(Cl)c(Cl)c1 |  |
| 0.0251 | 2.1 | 31 | 0 | O=C(NCCO)c1ccccc1Oc1ncc(Cl)cc1NS(=O)(=O)c1ccc(Cl)c(Cl)c1 | bioavailability [9]: 37%; half-life [10]: 1.1 h; clearance [11]: 13 mL/min/kg; Vd (Rattus norvegicus): 0.47 L/kg; IC50 [12]: > 63.1 µM; Ki [13]: 1.58 µM; Activity [14]: < 10% |
| 0.158 |  |  |  | O=C(O)c1ccccc1Oc1ccc(Cl)cc1NS(=O)(=O)c1ccccc1 |  |
| 0.01 | 2.7 | 72 | 50 | Cc1ncccc1Oc1ncc(Cl)cc1NS(=O)(=O)c1ccc(Cl)c(Cl)c1 | bioavailability [9]: 75%; half-life [10]: 0.8 h; half-life [15]: 2.3 h; clearance [11]: 4.3 mL/min/kg; Vd (Rattus norvegicus): 0.34 L/kg; IC50 [12]: > 31.6 µM; IC50 (Cytochrome P450 1A2): > 100 µM; IC50 (Cytochrome P450 2C19): 22.4 µM; IC50 (Cytochrome P450 2C9): 1.35 µM; IC50 (Cytochrome P450 2D6): > 100 µM; IC50 (Cytochrome P450 3A4): 19.5 µM; Ki [13]: 1.26 µM; Activity [14]: 40% |
| 0.251 |  |  |  | O=C(O)c1ccccc1Oc1ccccc1NS(=O)(=O)c1ccc(Cl)cc1 | Ki [2]: 0.316 µM; Ki [3]: 2 µM |
| 0.398 |  |  |  | O=C(O)c1ccccc1Oc1c(Cl)cccc1NS(=O)(=O)c1ccc(Cl)cc1 | Ki [8]: 0.501 µM |
| 0.398 |  |  |  | CS(=O)(=O)Nc1cc(Cl)ccc1Oc1ccccc1C(=O)O |  |
| 0.0398 |  |  |  | O=C(O)c1ccccc1Oc1ccc(F)cc1NS(=O)(=O)c1ccc(Cl)cc1 | inhibition [7]: 52%; Ki [8]: 0.251 µM |
| 0.00158 | 0.44 | 42 | 33 | O=C(O)c1cccc(Oc2ncc(Cl)cc2NS(=O)(=O)c2ccc(Cl)c(Cl)c2)c1 |  |
